Type in all cases: cell-based
Substrate in series [1]: O=c1ccn([C@@H]2O[C@H](CO)[C@@H](O)[C@H]2O)c(=O)[nH]1
Kind of series: Ratio of Kcat to Km for UCK1 activity expressed in Huh7 cells. The conditions noted are these: Homo sapiens; Huh-7. The essentials:
(§1)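 His-tagged human UCK-1 cloned from Huh-7 cells, assayed at 25°C by pyruvate kinase/lactate dehydrogenase coupling, NADH oxidation at 340 nm. Buffer 64 mM Tris-HCl pH 7.5, 1 mM ATP, Mg2+, phosphoenolpyruvate. Enzyme 41 nM, or 410 nM for 2′-C-methyl cytidines. Substrate concentration varied. Steady-state parameters reported as mean ± SD.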

Substrate in series [2]: O=c1ccn([C@@H]2O[C@H](CO)[C@@H](O)[C@H]2O)c(=O)[nH]1
Kind of series: Activity of human UCK1 expressed in Huh7 cells assessed as phosphorylation by coupled enzyme assay. Particulars: Huh-7. The essentials:
as §1

Substrate in series [3]: Nc1ccn([C@H]2C[C@H](O)[C@@H](COP(=O)(O)O)O2)c(=O)n1
Description: (§2) Ratio of Kcat to Km for YMPK activity expressed in Huh7 cells. Particulars: Homo sapiens; Huh-7. The essentials:
(§3)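 Human YMPK cloned from Huh-7 cells, 37°C, coupled pyruvate kinase/lactate dehydrogenase assay following NADH at 340 nm. Tris-HCl pH 7.5, 1 mM ATP, MgCl2. Enzyme 80 nM with natural monophosphates, 200 nM with the analog monophosphate. Monophosphate substrate concentration varied, steady-state parameters as mean ± SD.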

Substrate in series [4]: O=c1ccn([C@@H]2O[C@H](COP(=O)(O)O)[C@@H](O)[C@H]2O)c(=O)[nH]1
Described as §2. The conditions noted are these: Homo sapiens; Huh-7. The essentials:
as §3

Substrate in series [5]: Nc1ccn([C@@H]2O[C@H](COP(=O)(O)O)[C@@H](O)[C@H]2O)c(=O)n1
The series is described as §2. Particulars: Homo sapiens; Huh-7. The essentials: as §3

Substrate in series [6]: C[C@@]1(F)[C@H](O)[C@@H](COP(=O)(O)O)O[C@H]1n1ccc(N)nc1=O
Described as §2. The conditions noted are these: Homo sapiens; Huh-7. The essentials: as §3

Substrate in series [7]: Nc1ccn([C@H]2C[C@H](O)[C@@H](COP(=O)(O)O)O2)c(=O)n1
Kind of series: (§4) Activity of human YMPK expressed in Huh7 cells assessed as phosphorylation by coupled enzyme assay. Particulars: Huh-7. The essentials: as §3

Substrate in series [8]: O=c1ccn([C@@H]2O[C@H](COP(=O)(O)O)[C@@H](O)[C@H]2O)c(=O)[nH]1
The series is described as §4. The conditions noted are these: Huh-7. The essentials:
as §3

Substrate in series [9]: Nc1ccn([C@@H]2O[C@H](COP(=O)(O)O)[C@@H](O)[C@H]2O)c(=O)n1
The series is described as §4. Particulars: Huh-7. The essentials:
as §3

Substrate in series [10]: C[C@@]1(F)[C@H](O)[C@@H](COP(=O)(O)O)O[C@H]1n1ccc(N)nc1=O
The series is described as §4. Particulars: Huh-7. The essentials:
as §3

B1: Uridine-cytidine kinase 1 (Homo sapiens), Q9HA47 (protein)
chain: MASAGGEDCESPAPEADRPHQRPFLIGVSGGTASGKSTVCEKIMELLGQNEVEQRQRKVVILSQDRFYKVLTAEQKAKALKGQYNFDHPDAFDNDLMHRTLKNIVEGKTVEVPTYDFVTHSRLPETTVVYPADVVLFEGILVFYSQEIRDMFHLRLFVDTDSDVRLSRRVLRDVRRGRDLEQILTQYTTFVKPAFEEFCLPTKKYADVIIPRGVDNMVAINLIVQHIQDILNGDICKWHRGGSNGRSYKRTFSEPGDHPGMLTSGKRSHLESSSRPH
For the protein B1, the kcat/Km (usually the second-order rate constant that governs catalysis at low substrate concentration) in series [1] came to 1300 M⁻¹ s⁻¹. Also, in series [2], the Km (as a rule, the concentration of substrate that gives half-maximal velocity) came to 407 µM; the kcat (as a rule, the number of substrate molecules converted per active site and unit of time at saturation) turned out to be 0.51 s⁻¹.

B2: UMP-CMP kinase (Homo sapiens), P30085 (protein)
chain: MKPLVVFVLGGPGAGKGTQCARIVEKYGYTHLSAGELLRDERKNPDSQYGELIEKYIKEGKIVPVEITISLLKREMDQTMAANAQKNKFLIDGFPRNQDNLQGWNKTMDGKADVSFVLFFDCNNEICIERCLERGKSSGRSDDNRESLEKRIQTYLQSTKPIIDLYEEMGKVKKIDASKSVDEVFDEVVQIFDKEG
As to B2, the specificity constant (kcat/Km) was 36000 M⁻¹ s⁻¹ in series [3], 540000 M⁻¹ s⁻¹ in series [4], 540000 M⁻¹ s⁻¹ in series [5] and 12000 M⁻¹ s⁻¹ in series [6]. The Km was found to be 837 µM in series [7], 151 µM in series [8] and 56 µM in series [9]. In addition, the kcat was found to be 30 s⁻¹ in [7], 81 s⁻¹ in series [8], 30 s⁻¹ in series [9] and 3.3 s⁻¹ in series [10].

These data come from ChEMBL document CHEMBL1142170, “Mechanism of activation of beta-D-2'-deoxy-2'-fluoro-2'-c-methylcytidine and inhibition of hepatitis C virus NS5B RNA polymerase” (Antimicrob Agents Chemother, 2007).
